Source: ChEMBL document CHEMBL1124417, “Synthesis and hypertensive activity of neuropeptide Y fragments and analogues with modified N- or C-termini or D-substitutions” (1989)

Legend:
[1] = Relative potency measured as ratio of ED50 of NPY to ED50 of analogue; assay type: functional
Rattus norvegicus [2] = test: Mean arterial pressure was measured in conscious rats after intra arterial administration at 400 ug/kg dosage.; assay type: functional, Artery
Procedure, shortened: (§1)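 Conscious male Sprague-Dawley rats (240-280 g), catheterised under pentobarbital (40 mg/kg), ≥2 h recovery. Saline peptide solutions as intraarterial 100-µL bolus. MAP via pressure transducer, computed as [[…] + diastolic]. ΔMAP = value at 1 min minus mean pretreatment saline zero values (n = 4). Means ± SEM, n ≥ 3.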

Rattus norvegicus [3] = test: Mean arterial pressure was measured in conscious rats after intra arterial administration at 40 ug/kg dosage.; assay type: functional, Artery; procedure, shortened: as §1
Rattus norvegicus [4] = test: Hypertensive potency in conscious rats after intra arterial administration.; assay type: functional
Procedure, shortened: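 Male Sprague-Dawley rats (240-280 g), conscious; catheters placed under pentobarbital anaesthesia (40 mg/kg) with ≥2 h recovery. Peptides in saline given intraarterially as 100-µL bolus. ΔMAP = posttreatment minus mean pretreatment saline zero values (n = 4).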

Row | Compound | Ratio [1] | Delta MAP (Rattus norvegicus [2]) | Delta MAP (Rattus norvegicus [3]) | ED50 (Rattus norvegicus [4]) [mg/kg]
1 | CC[C@H](C)[C@H](NC(=O)[C@H](Cc1ccc(O)cc1)NC(=O)[C@H](Cc1c[nH]cn1)NC(=O)[C@H](CCCN=C(N)N)NC(=O)[C@H](CC(C)C)NC(=O)[C@H](C)NC(=O)[C@H](CO)NC(=O)[C@H](Cc1ccc(O)cc1)NC(=O)[C@H](Cc1ccc(O)cc1)NC(=O)[C@H](CCCN=C(N)N)NC(=O)[C@H](C)NC(=O)[C@H](CC(C)C)NC(=O)[C@H](CC(=O)O)NC(=O)[C@H](CCC(=O)O)NC(=O)[C@H](C)NC(=O)[C@@H]1CCCN1C(=O)[C@H](C)NC(=O)[C@H](CC(=O)O)NC(=O)[C@H](CCC(=O)O)NC(=O)[C@H](C)NC(=O)[C@@H]1CCCN1C(=O)[C@H](CC(N)=O)NC(=O)[C@H](CC(=O)O)NC(=O)[C@@H]1CCCN1C(=O)[C@H](CCCCN)NC(=O)[C@H](CO)NC(=O)[C@@H]1CCCN1C(=O)[C@@H](N)Cc1ccc(O)cc1)C(=O)N[C@@H](CC(N)=O)C(=O)N[C@@H](CC(C)C)C(=O)N[C@H](C(=O)N[C@H](C(=O)N[C@@H](CCCN=C(N)N)C(=O)N[C@@H](CCC(N)=O)C(=O)N[C@@H](CCCN=C(N)N)C(=O)O)[C@@H](C)O)[C@@H](C)CC | 0.7 | – | – | –
2 | CC[C@H](C)[C@H](NC(=O)[C@H](Cc1ccc(O)cc1)NC(=O)[C@@H](N)Cc1c[nH]cn1)C(=O)N[C@@H](CC(N)=O)C(=O)N[C@@H](CC(C)C)C(=O)N[C@H](C(=O)N[C@H](C(=O)N[C@@H](CCCN=C(N)N)C(=O)N[C@@H](CCC(N)=O)C(=O)N[C@@H](CCCN=C(N)N)C(=O)N[C@@H](Cc1ccc(O)cc1)C(N)=O)[C@@H](C)O)[C@@H](C)CC | – | 7 | <5 | > 0.4
3 | H-YPSKPDNPGEDAPA-OH | – | <5 | <5 | > 0.4
